Experimental data from ChEMBL document CHEMBL3045123, “Isolation and identification of antifungal fatty acids from the basidiomycete Gomphus floccosus” (J Agric Food Chem, 2008).
The source made the active and inactive calls. The calls are words filed in the database; no cut-off is given here.

Assays:
Colletotrichum acutatum [1] = experiment: Antifungal activity against Colletotrichum acutatum assessed as inhibition of fungal growth measured after 72 hr by 96-well microdilution assay; assay type: functional, organism-based
Procedure, shortened: (§1)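 Conidia were harvested from 7-10 day PDA cultures grown at 24 °C with a 12 h photoperiod, filtered through Miracloth, and set to 1.0 × 10^6 conidia/mL by A625. Six-point microdilution broth format used final concentrations of 1, 3.3, 10, 33, 100 and 333 µM, with captan as standard. Growth was read at A620 at 0-72 h (Phomopsis also 120 and 144 h). Two experiments were pooled; IC50 was taken as 50% growth reduction.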

[2] = tested on: Colletotrichum gloeosporioides; experiment: Antifungal activity against Colletotrichum gloeosporioides assessed as inhibition of fungal growth at 80 ug measured after 4 to 5 days by direct bioautography; assay type: functional; details: read-out: DIZ
Procedure, shortened: (§2)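 For TLC direct bioautography, developed plates were sprayed with a conidial suspension of the test fungus. Plates were incubated in a moisture chamber at 26 °C with a 12 h photoperiod. Zones of growth inhibition were measured as diameters 4-5 days after treatment and reported as mean zone dimensions (mm) ± SD.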

[3] = tested on: Colletotrichum gloeosporioides; experiment: Antifungal activity against Colletotrichum gloeosporioides assessed as inhibition of fungal growth at 20 ug measured after 4 to 5 days by direct bioautography; assay type: functional; details: read-out: DIZ; procedure, shortened: as §2
Colletotrichum fragariae [4] = experiment: Antifungal activity against Colletotrichum fragariae assessed as inhibition of fungal growth measured after 72 hr by 96-well microdilution assay; assay type: functional, organism-based; procedure, shortened: as §1
Colletotrichum fragariae [5] = experiment: Antifungal activity against Colletotrichum fragariae assessed as inhibition of fungal growth at 20 ug measured after 4 to 5 days by direct bioautography; assay type: functional; details: read-out: DIZ; procedure, shortened: as §2
Colletotrichum fragariae [6] = experiment: Antifungal activity against Colletotrichum fragariae assessed as inhibition of fungal growth measured after 48 hr by 96-well microdilution assay; assay type: functional, organism-based; procedure, shortened: as §1
Phomopsis viticola [7] = experiment: Antifungal activity against Phomopsis viticola assessed as inhibition of fungal growth measured after 120 hr by 96-well microdilution assay
[8] = tested on: Colletotrichum gloeosporioides; experiment: Antifungal activity against Colletotrichum gloeosporioides assessed as inhibition of fungal growth measured after 72 hr by 96-well microdilution assay; assay type: functional, organism-based; procedure, shortened: as §1
Phomopsis obscurans [9] = experiment: Antifungal activity against Phomopsis obscurans assessed as inhibition of fungal growth measured after 120 hr by 96-well microdilution assay; assay type: functional, organism-based; details: Paraphomopsis obscurans; procedure, shortened: as §1
Colletotrichum acutatum [10] = experiment: Antifungal activity against Colletotrichum acutatum assessed as inhibition of fungal growth at 80 ug measured after 4 to 5 days by direct bioautography; assay type: functional; details: read-out: DIZ; procedure, shortened: as §2
[11] = tested on: Colletotrichum gloeosporioides; experiment: Antifungal activity against Colletotrichum gloeosporioides assessed as inhibition of fungal growth measured after 48 hr by 96-well microdilution assay; assay type: functional, organism-based; procedure, shortened: as §1
Botrytis cinerea [12] = experiment: Antifungal activity against Botryotinia fuckeliana assessed as inhibition of fungal growth measured after 48 hr by 96-well microdilution assay; assay type: functional, organism-based; procedure, shortened: as §1
Colletotrichum fragariae [13] = experiment: Antifungal activity against Colletotrichum fragariae assessed as inhibition of fungal growth at 80 ug measured after 4 to 5 days by direct bioautography; assay type: functional; details: read-out: DIZ; procedure, shortened: as §2
Phomopsis viticola [14] = experiment: Antifungal activity against Phomopsis viticola assessed as inhibition of fungal growth measured after 144 hr by 96-well microdilution assay
Fusarium oxysporum [15] = experiment: Antifungal activity against Fusarium oxysporum assessed as inhibition of fungal growth measured after 72 hr by 96-well microdilution assay; assay type: functional, organism-based; procedure, shortened: as §1
Colletotrichum acutatum [16] = experiment: Antifungal activity against Colletotrichum acutatum assessed as inhibition of fungal growth measured after 48 hr by 96-well microdilution assay; assay type: functional, organism-based; procedure, shortened: as §1
Colletotrichum acutatum [17] = experiment: Antifungal activity against Colletotrichum acutatum assessed as inhibition of fungal growth at 20 ug measured after 4 to 5 days by direct bioautography; assay type: functional; details: read-out: DIZ; procedure, shortened: as §2
Fusarium oxysporum [18] = experiment: Antifungal activity against Fusarium oxysporum assessed as inhibition of fungal growth measured after 48 hr by 96-well microdilution assay; assay type: functional, organism-based; procedure, shortened: as §1
Botrytis cinerea [19] = experiment: Antifungal activity against Botryotinia fuckeliana assessed as inhibition of fungal growth measured after 72 hr by 96-well microdilution assay; assay type: functional, organism-based; procedure, shortened: as §1
Colletotrichum fragariae [20] = experiment: Growth stimulation of Colletotrichum fragariae at 333 uM after 24 to 72 hr by 96-well microdilution assay; assay type: functional, organism-based; procedure, shortened: as §1
[21] = tested on: Colletotrichum gloeosporioides; experiment: Growth stimulation of Colletotrichum gloeosporioides up to 100 uM after 24 to 72 hr by 96-well microdilution assay; assay type: functional, organism-based; procedure, shortened: as §1
Colletotrichum acutatum [22] = experiment: Antifungal activity against Colletotrichum acutatum assessed as inhibition of fungal growth at 90 uM measured after 72 hr by 96-well microdilution assay; assay type: functional; details: read-out: GI
Procedure, shortened: (§3)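 Initial three-point microdilution broth screen at final concentrations of 45, 90 and 135 µM, each in duplicate, against a conidial suspension adjusted photometrically to 1.0 × 10^6 conidia/mL. Growth was read as A620 at 0, 24, 48 and 72 h. Percent inhibition/stimulation means were pooled from two experiments replicated in time.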

[23] = tested on: Colletotrichum gloeosporioides; experiment: Growth stimulation of Colletotrichum gloeosporioides at 333 uM after 24 to 72 hr by 96-well microdilution assay; assay type: functional, organism-based; procedure, shortened: as §1
Fusarium oxysporum [24] = experiment: Growth stimulation of Fusarium oxysporum at 333 uM after 24 to 72 hr by 96-well microdilution assay; assay type: functional, organism-based; procedure, shortened: as §1
Colletotrichum acutatum [25] = experiment: Antifungal activity against Colletotrichum acutatum assessed as inhibition of fungal growth at 90 uM measured after 48 hr by 96-well microdilution assay; assay type: functional; details: read-out: GI; procedure, shortened: as §3
Phomopsis obscurans [26] = experiment: Antifungal activity against Phomopsis obscurans assessed as inhibition of fungal growth measured after 144 hr by 96-well microdilution assay; assay type: functional, organism-based; details: Paraphomopsis obscurans; procedure, shortened: as §1
Colletotrichum fragariae [27] = experiment: Growth stimulation of Colletotrichum fragariae up to 100 uM after 24 to 72 hr by 96-well microdilution assay; assay type: functional, organism-based; procedure, shortened: as §1

| SMILES | IC50 (Colletotrichum acutatum [1]) [µM] | zone of inhibition at 80 µg/disc [2] [mm] | zone of inhibition at 20 µg/disc [3] [mm] | IC50 (Colletotrichum fragariae [4]) [µM] | zone of inhibition at 20 µg/disc (Colletotrichum fragariae [5]) [mm] | IC50 (Colletotrichum fragariae [6]) [µM] | IC50 (Phomopsis viticola [7]) [µM] | IC50 [8] [µM] | IC50 (Phomopsis obscurans [9]) [µM] | zone of inhibition at 80 µg/disc (Colletotrichum acutatum [10]) [mm] | IC50 [11] [µM] | IC50 (Botrytis cinerea [12]) [µM] | zone of inhibition at 80 µg/disc (Colletotrichum fragariae [13]) [mm] | IC50 (Phomopsis viticola [14]) [µM] | IC50 (Fusarium oxysporum [15]) [µM] | IC50 (Colletotrichum acutatum [16]) [µM] | zone of inhibition at 20 µg/disc (Colletotrichum acutatum [17]) [mm] | IC50 (Fusarium oxysporum [18]) [µM] | IC50 (Botrytis cinerea [19]) [µM] | also measured |
| --- | --- | --- | --- | --- | --- | --- | --- | --- | --- | --- | --- | --- | --- | --- | --- | --- | --- | --- | --- | --- |
| CCCCC/C=C/C=C/C(=O)CCCCCCCC(=O)O | > 333 | 7 | 6 | > 333 | 4 | 91 | 110 | > 333 | 23 | 17 | > 333 | 90 | 6 | 65 | > 333 | > 333 | 8 | > 333 | > 333 | – |
| CCCCC/C=C\C=C\[C@@H](O)CCCCCCCC(=O)O | > 333 | 7 | 3 | > 333 | 6 | > 333 | > 333 | > 333 | 10 | 19 | > 333 | > 333 | 10 | 100 | > 333 | > 333 | 5 | > 333 | > 333 | Activity (Colletotrichum fragariae [20]): inactive; Activity [21]: Active; inhibition of growth at 90 µM (Colletotrichum acutatum [22]): 37%; Activity [23]: inactive; Activity (Fusarium oxysporum [24]): Active; growth inhibition (GI) (Phomopsis viticola [14]): Dose-dependent effect; inhibition of growth at 90 µM (Colletotrichum acutatum [25]): 79%; growth inhibition (GI) (Phomopsis obscurans [26]): Dose-dependent effect; Activity (Colletotrichum fragariae [27]): Active |
| O=C1C2CC=CCC2C(=O)N1SC(Cl)(Cl)Cl (centres undefined) [CAPTAN] | 5.2 | – | – | 3 | – | 1.6 | < 1 | 4.7 | 1.1 | – | 2.1 | 1.4 | – | < 1 | 16 | 2.5 | – | 2.8 | 2.8 | – |
| CCCCCC(=O)/C=C\C=C\CCCCCCCC(=O)O | > 333 | 7 | 6 | 270 | 6 | 160 | 115 | > 333 | 4.5 | 19 | > 333 | 120 | 8 | 38 | > 333 | > 333 | 4 | > 333 | > 333 | – |
